The list is not random: actives were taken first. Their share in the collection is about 3.7%.
proCasp7 act: procaspase-7 activators, primary screen, counter-screen for procaspase-3 activator project, biochemical, absorbance, HTS, human | AID 463210, 2010 | Caspase-7 (Homo sapiens), P55210 | actives 0.093% (n = 330,000) | recombinant procaspase-7, Ac-DEVD-pNA absorbance 405 nm; D23A/D198A/D206A triple mutant, cannot self-cleave; scale: DMSO 0, 5 µM enzyme 100 | activation, % at 8.5 µM;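 active means percent activation above the screen-wide mean plus 3 SD, cut at about 25% in these data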
Target sequence (P55210 whole entry D23A/D198A/D206A): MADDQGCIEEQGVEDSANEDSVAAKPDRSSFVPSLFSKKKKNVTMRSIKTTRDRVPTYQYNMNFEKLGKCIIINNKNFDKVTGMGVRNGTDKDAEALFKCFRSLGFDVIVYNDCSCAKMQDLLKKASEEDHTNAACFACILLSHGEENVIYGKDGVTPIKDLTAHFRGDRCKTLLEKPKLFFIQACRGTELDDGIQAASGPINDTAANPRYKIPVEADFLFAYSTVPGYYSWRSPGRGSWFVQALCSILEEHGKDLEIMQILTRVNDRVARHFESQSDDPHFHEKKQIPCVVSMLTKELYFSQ
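Replicates: singlicate. Assay system: Procaspase-7 triple mutant (PC-7 D3A). Signal: 405 nm absorbance of p-nitroaniline. Times: 1 h preincubation, 2 h reaction. Buffer or medium: Zinc-free HEPES pH 7.4 with 300 mM NaCl, 0.01% Triton X-100. Also added: DEVD-pNA substrate. Benchmarks: DMSO wells as 0%, DMSO with 5 µM added PC-7 as 100%.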
proCasp3 act: activators of human procaspase-3 D3A mutant, primary screen, biochemical, absorbance, PC-3 D3A mutant, single concentration. activation, % at 8.5 µM. Caspase-3 (Homo sapiens), P42574. actives 0.11% (n = 330,000). recombinant procaspase-3 D3A, Ac-DEVD-pNA absorbance 405 nm;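 active means activation above the mean of all tested compounds plus 3 SD, cut at about 21% in these data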;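 further: 0% = DMSO alone and 100% = DMSO wells spiked with extra 5 µM PC-3 D3A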
Target sequence (P42574 whole entry D9A/D28A/D175A): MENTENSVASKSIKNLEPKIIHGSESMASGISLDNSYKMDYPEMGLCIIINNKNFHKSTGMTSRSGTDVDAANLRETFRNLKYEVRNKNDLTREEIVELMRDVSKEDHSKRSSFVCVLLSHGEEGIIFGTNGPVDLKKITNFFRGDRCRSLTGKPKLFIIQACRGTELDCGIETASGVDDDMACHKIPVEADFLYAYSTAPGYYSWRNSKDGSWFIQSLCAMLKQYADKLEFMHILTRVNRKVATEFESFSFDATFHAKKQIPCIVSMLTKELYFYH
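Compound: 8.5 µM single point, 0.8% DMSO / Material: Autoprocessing-dead procaspase-3 D3A mutant enzyme / Timing: 1 h preincubation plus 2 h reaction at 25 °C / Medium: Zinc-free HEPES/NaCl buffer with 0.01% Triton X-100 at pH 7.4 / Technique: 405 nm absorbance of p-nitroaniline, reads at 0 and 120 min / Repeats: one well per compound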
GRIN3A LBD mod: binders of NR3A ligand-binding domain, primary screen, biophysical, differential scanning fluorimetry, uHTS | NR3A LBD differential scanning fluorimetry, Tm shift; 0% = protein alone, 100% = glycine-bound protein | AID 1259313, 2017 | actives 2.5% (n = 340,000) | Tm shift relative to glycine control, % at 25 µM;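 active means melting temperature shift of at least 10% of the positive control shift, at one fixed dose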
MPTP inh: mitochondrial permeability transition pore inhibitors, primary screen, biochemical, isolated mouse mitochondria, absorbance; AID 602449, 2012; Ca2+ swelling absorbance, 30 min; actives 1.4% (n = 360,000); inhibition, % at 10 µM;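 active means inhibition of 50% or more, scaled per plate between neutral and stimulator controls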;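 further: 0% = DMSO wells given calcium and 100% = 1 mM EGTA wells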
aDG glyco up: activators of alpha-DG glycosylation, primary screen, uHTS, Pro5-aDG cells, AlphaScreen | alpha-DG glycosylation AlphaScreen (IIH6); 0% Pro5, 100% B10-LARGE cell signal | activation, % at 10 µM | actives 0.22% (n = 360,000);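 active means activation of at least 8% versus controls, or a plate z-score of at least 8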;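 further: Pro5 are CHO cells carrying HIG-tagged alpha-DG that lacks glycosylation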
aDG conf: alpha-DG glycosylation enhancers, retest, confirmation, single concentration, Pro5-aDG cells; shares compounds with aDG glyco up; IIH6 AlphaLISA; scaled to LARGE-overexpressing B10 cells as 100%; activation, % at 10 µM (by protocol); actives 17% (n = 600);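 active means activation of at least 7% in one or more replicates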;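 further: cells exposed to compound for two days before detection; 0% = DMSO-treated Pro5 cells and 100% = DMSO-treated B10-LARGE cells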
Numbers without * were called inactive; nt = no result shown.

SMILES	proCasp7 act	proCasp3 act	GRIN3A LBD mod	MPTP inh	aDG glyco up	aDG conf
O=C(CNC(=O)c1ccccc1Cl)N/N=C/c1ccc([N+](=O)[O-])s1	10.4	5.8	-4.8	1.5	11.8*	6.5*
COCCNc1nc(Oc2cccc3ccccc23)c2sccc2n1	nt	nt	nt	0.3	0.4	nt
COc1ccc(CN2C(=O)C(CC(=O)NC3CCCC3)CC(C(=O)N(C(C)C)C(C)C)=C2C)cc1 (configuration not stated)	nt	nt	nt	0.4	5.0*	0.7
CC1CCCC(NC(=O)c2cccs2)C1C (configuration not stated)	11.7	2.1	0.4	-0.8	0.3	nt
CCCCOc1ccc(C(=O)NCC(=O)NCc2ccccn2)cc1	4.6	-12.6	-3.2	0.2	7.3*	0.1
CN(C)c1nc(-c2cn(CCC#N)c3ccccc23)cs1	-1.7	-10.2	0.3	2.6	5.1*	2.0
COc1ccc(C(CC(=O)O)c2ccc3c(c2)OCO3)cc1 (configuration not stated)	14.1	4.7	-0.1	-0.6	0.2	nt
CN(C)CC1C2CCC(C2)C1O (configuration not stated)	nt	nt	-1.2	-1.1	-0.3	nt
Nn1cnc2c(ncn2C2OC(CO)C(O)C2O)c1=O (configuration not stated)	nt	nt	nt	-2.7	0.2	nt
CCc1ccc(N2CC(C(=O)OCC(=O)N(CC)c3c(N)n(Cc4ccccc4)c(=O)[nH]c3=O)CC2=O)cc1 (configuration not stated)	nt	nt	-1.6	-0.1	-0.2	nt
Cc1cc(C)nc(SCC(=O)NC(=O)c2ccccc2O)n1	6.7	7.4	0.4	0.0	0.0	nt
O=C(Nc1ccccc1)c1ccccc1OCc1ccc(F)cc1	14.9	5.4	-10.9	1.0	3.8*	-0.6
COc1ccc(-n2nc(C(=O)N(C)C)nc2-c2ccccc2)cc1	8.8	-1.2	0.3	-1.0	-0.1	nt
CC12CCC(C(NC(=S)NN)C1=O)C2(C)C (configuration not stated)	nt	nt	0.5	-3.2	26.6*	0.4
O=C1C=C(c2ccc3ncccc3c2)C[C@@H](c2ccc3c(c2)OCO3)C1	3.7	4.8	1.8	0.7	-0.1	nt
COc1ccc(-c2oc3c(c2C#CC2(O)CCCCC2)C(OC)CCC3)cc1 (configuration not stated)	nt	nt	nt	-0.9	0.1	nt
Cc1ccc2c(c1)NC(=O)C(CC(=O)NCCCN1CCN(c3cc(Cl)ccc3C)CC1)O2 (configuration not stated)	-5.5	3.4	-0.2	1.1	14.0*	0.5
Cc1ccc(C(=S)NCS(=O)(=O)c2ccc(C)cc2)cc1	-32.1	-22.2	0.7	-0.6	0.0	nt
COc1ccccc1[C@@H]1C(c2cccc(C)c2)=NN(c2ccc(Br)cc2)[C@H]1C(=O)N1CCOC1=O	20.4	17.4	-0.7	-0.7	4.9*	-0.2
COc1cc(OC)cc(C(=O)Nc2cccc(N3CCCC3)c2)c1	-9.2	-4.3	-21.6	-0.3	3.7*	1.8
COC(=O)c1ccc(CNC(=O)Cn2cnc3c(NCc4ccccc4)ncnc32)cc1	-3.4	2.6	4.5	-0.4	8.3*	1.0
O=C1C(=O)N(CCS(=O)(=O)c2ccccc2)c2ccc(F)cc21	-18.3	4.2	-3.8	-0.5	7.6*	5.4*
COC(=O)c1cc2c(C(F)(F)F)nn(C)c2s1	7.6	10.6	0.2	2.7	0.0	nt
COc1ccc(NC(=O)C2Cc3ccccc3O/C2=N\O)cc1 (configuration not stated)	nt	nt	-0.3	-0.5	5.9*	-0.8
CNC(=O)c1c[nH]c2ccc(S(=O)(=O)Nc3ccccc3F)cc2c1=O	-1.2	-2.5	-0.5	3.0	0.0	nt
SMILES	proCasp7 act	proCasp3 act	GRIN3A LBD mod	MPTP inh	aDG glyco up	aDG conf
Cc1ccccc1Nc1nc(N)nc(CSc2nc3ccccc3c(=O)n2CCCO)n1	4.7	1.6	-4.5	-1.1	0.0	nt
CC(C)Cc1cc(CN2CCCC(CO)(Cc3cccc(Cl)c3)C2)[nH]n1 (configuration not stated)	7.2	4.8	-1.1	-1.0	0.5	nt
CCCCc1c(C(=O)O)cc(OC)cc1C(=O)O	6.8	1.0	-0.3	-1.3	0.0	nt
COc1ccc(C(C(=O)Nc2ccc(F)cc2)N2CCN(CC(=O)N3CCCC3)CC2)cc1 (configuration not stated)	nt	nt	nt	0.1	8.6*	0.4
O=C(Cc1cccs1)N/N=C\c1ccc([N+](=O)[O-])s1	7.9	3.2	0.2	-0.5	12.7*	3.9*
Cc1cc(C)nc(NC(=O)c2csnn2)c1	-5.2	-6.2	-2.7	-0.1	0.2	nt
CCOc1ccc(C(=O)Nc2nc3ccccc3[nH]2)cc1OCC	3.1	7.8	-0.5	-0.3	7.9*	1.1
O=C(NNC(=O)C1CC(=O)N(c2ccc3c(c2)OCCO3)C1)c1ccc(F)cc1 (configuration not stated)	3.3	-8.3	0.5	-0.2	3.3*	0.2
COC(=O)c1cccc(NC(=O)CN2C(=O)c3ccccc3C2=O)c1	8.3	8.8	0.2	0.5	1.3*	1.1
O=C1c2ccccc2S(=O)(=O)N1Cc1nnc(-c2ccccc2Br)o1	nt	nt	0.3	-0.8	1.0	nt
CCN(CC)S(=O)(=O)c1ccc2[nH]c(=O)cc(C(=O)Nc3cccc(C(C)=O)c3)c2c1	7.7	6.5	-2.2	0.1	9.2*	-0.6
O=C(CSc1cccs1)Nc1ccc(Cl)cc1	5.8	5.3	-1.3	5.7	3.1*	-1.0
CC(C)n1c(CNC(=O)c2ccccc2F)nnc1SCC(=O)NC1CCCCC1	nt	nt	-1.3	-0.9	-0.1	nt
CCCCCCCCCC1(CC(=O)OCC)SCCN1C(N)=O (configuration not stated)	nt	nt	nt	6.9	-0.1	nt
Cc1cccc(C)c1NC(=O)CSc1nc2[nH]c(=O)cc(O)c2s1	-23.2	-8.3	0.5	-0.2	18.5*	0.5
O=C(c1cc2ccccc2o1)c1cccs1	0.2	2.6	1.1	-0.4	0.0	nt
CCCc1[nH]nc2c1C(c1cccnc1)C(C#N)=C(N)O2 (configuration not stated)	1.6	10.7	-0.1	-2.4	-0.4	nt

High-throughput results (PubChem)
